Reference: ChEMBL document CHEMBL4411315, “Discovery of Novel Dual Histone Deacetylase and Mammalian Target of Rapamycin Target Inhibitors as a Promising Strategy for Cancer Therapy” (J Med Chem, 2019)
pIC50: −log10 of the molar value.

Legend:
MM1.S [1] = assay: Cell cycle arrest in human MM1S cells assessed as accumulation at S phase at 2.5 nM after 24 hrs by propidium iodide/RNase staining-based FACS analysis (reference value: 24.49%); format: functional
MV4-11 [2] = assay: Antitumor activity against human MV4-11 cells xenografted in NOD/SCID mouse assessed as tumor growth inhibition at 10 mg/kg, iv administered every 2 days for 6 days and measured every 2 days post last dose by caliper method relative to control; format: functional; settings: MV4-11, iv, read-out: TGI
How it was run: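 Female NOD/SCID mice aged 5-6 weeks received 10^7 MV4-11 cells in 100 μL serum-free IMDM s.c. into the right flank. At 100-200 mm3 the mice were randomized, 6 per group. Dosing was i.v. at 10 mg/kg every 2 days, in saline with 2.5% DMSO and 10% cyclodextrin at pH 9. Tumours were measured by caliper every 2 days, with volume = length × width² × 0.5, and were weighed at sacrifice.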

MM1.S [3] = assay: Induction of apoptosis in human MM1S cells assessed as viable cells at 20 nM after 48 hrs by Annexin V-FITC/propidium iodide staining-based flow cytometric analysis (reference value: 98.9%); format: functional; settings: read-out: Activity
[4] = target: Serine/threonine-protein kinase mTOR (Homo sapiens, UniProt P42345); assay: Inhibition of recombinant N-terminal FLAG-tagged human mTOR (1362 to end residues) using ULight-4E-BP1 (Thr37/46) peptide as substrate after 1 hr by fluorescence assay
How it was run: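 mTOR enzyme, ATP, compound and ULight-4E-BP1 (Thr37/46) peptide in kinase buffer were incubated 1 h at room temperature. EDTA quench plus Eu-anti-phospho-4E-BP1 antibody was added and equilibrated 1 h. TR-FRET was read at excitation 320 or 340 nm and emission 665 nm. Curves were fitted, and values are means of at least two experiments.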

MM1.S [5] = assay: Antitumor activity against human MM1S cells xenografted in NOD/SCID mouse assessed as tumor growth inhibition at 10 mg/kg, iv administered every 2 days for 5 days and measured every 2 days post last dose by caliper method relative to control; format: functional; settings: read-out: TGI
How it was run: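 MM1S xenografts were made with 10^7 cells in 100 μL serum-free RPMI 1640, injected s.c. into the right flank of female NOD/SCID mice aged 5-6 weeks. Mice were randomized at 100-200 mm3, 6 per group. Dosing was i.v. every 2 days in saline with 2.5% DMSO and 10% cyclodextrin at pH 9. Tumours were measured by caliper every 2 days (volume = length × width² × 0.5) and weighed at the end.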

Raji = assay: Antiproliferative activity against human Raji cells after 72 hrs by MTT assay; format: functional, cell-based
How it was run: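 Log-phase cells were plated at 10000-15000 per well and exposed to serial concentrations after 24 h for 72 h. Read-out was MTT for 1-3 h, then 20% SDS overnight and absorbance at 570 nm. IC50 was calculated from growth versus untreated control, as mean ± SEM of at least three independent experiments.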

MV4-11 [6] = assay: Induction of apoptosis in human MV4-11 cells assessed as early apoptotic cells at 10 nM after 48 hrs by Annexin V-FITC/propidium iodide staining-based flow cytometric analysis (reference value: 10.7%); format: functional
MV4-11 [7] = assay: Cell cycle arrest in human MV4-11 cells assessed as accumulation at G0/G1 phase at 5 nM after 24 hrs by propidium iodide/RNase staining-based FACS analysis (reference value: 44.79%); format: functional
MM1.S [8] = assay: Induction of apoptosis in human MM1S cells assessed as necrotic cells at 40 nM after 48 hrs by Annexin V-FITC/propidium iodide staining-based flow cytometric analysis (reference value: 0.32%); format: functional
[9] = Toxicity against NOD/SCID mouse xenografted with human MM1S cells assessed as effect on body weight at 20 mg/kg, iv administered every 2 days for 5 days; format: organism-based; settings: in vivo
How it was run: (§1)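 Female NOD/SCID mice, 5-6 weeks old, received 10^7 MM1S cells in 100 μL serum-free RPMI 1640 s.c. into the right flank. At 100-200 mm3 tumours they were randomised, 6 mice per group. Tumours were measured by caliper every 2 days. At the end, tumours were excised and weighed. Survivors are reported per group.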

MM1.S [10] = assay: Cell cycle arrest in human MM1S cells assessed as accumulation at G0/G1 phase at 5 nM after 24 hrs by propidium iodide/RNase staining-based FACS analysis (reference value: 49.22%); format: functional
MM1.S [11] = assay: Induction of apoptosis in human MM1S cells assessed as viable cells at 80 nM after 48 hrs by Annexin V-FITC/propidium iodide staining-based flow cytometric analysis (reference value: 98.9%); format: functional; settings: read-out: Activity
MM1.S [12] = assay: Induction of apoptosis in human MM1S cells assessed as viable cells at 320 nM after 48 hrs by Annexin V-FITC/propidium iodide staining-based flow cytometric analysis (reference value: 98.9%); format: functional; settings: read-out: Activity
[13] = Toxicity against NOD/SCID mouse xenografted with human MM1S cells assessed as mouse survival at 10 mg/kg, iv administered every 2 days for 5 days; format: organism-based; settings: in vivo; how it was run: as §1
MM1.S [14] = assay: Induction of apoptosis in human MM1S cells assessed as necrotic cells at 20 nM after 48 hrs by Annexin V-FITC/propidium iodide staining-based flow cytometric analysis (reference value: 0.32%); format: functional
MV4-11 [15] = assay: Induction of apoptosis in human MV4-11 cells assessed as early apoptotic cells at 160 nM after 48 hrs by Annexin V-FITC/propidium iodide staining-based flow cytometric analysis (reference value: 10.7%); format: functional
[16] = target: PI3-kinase p110-alpha/p85-alpha (Homo sapiens) (UniProt P27986+P42336); assay: Inhibition of recombinant human full length N-terminal His-tagged/untagged p110alpha/p85alpha expressed in baculovirus expression system at 100 nM using PIP2 as substrate after 1 hr by Kinase-Glo reagent-based assay relative to control
How it was run: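 PI3Kα (p110α/p85α) incubated with PIP2 substrate and ATP in kinase buffer for 1 h at room temperature. Kinase-Glo reagent was then added for 15 min before luminescence read-out. Inhibition rate at 100 or 1000 nM is the mean of at least two experiments.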

Histone deacetylase 2 = Histone deacetylase 2 (Homo sapiens, UniProt Q92769); assay: Inhibition of recombinant full length human HDAC2 expressed in baculovirus expression system using Ac-peptide-AMC as substrate preincubated for 15 mins followed by substrate addition and measured after 1 hr by fluorescence assay
MV4-11 [17] = assay: Cell cycle arrest in human MV4-11 cells assessed as accumulation at G2/M phase at 1.25 nM after 24 hrs by propidium iodide/RNase staining-based FACS analysis (reference value: 18.79%); format: functional
MV4-11 [18] = assay: Induction of apoptosis in human MV4-11 cells assessed as late apoptotic cells at 160 nM after 48 hrs by Annexin V-FITC/propidium iodide staining-based flow cytometric analysis (reference value: 5.03%); format: functional
MV4-11 [19] = assay: Cell cycle arrest in human MV4-11 cells assessed as accumulation at G0/G1 phase at 1.25 nM after 24 hrs by propidium iodide/RNase staining-based FACS analysis (reference value: 44.79%); format: functional
MV4-11 [20] = assay: Induction of apoptosis in human MV4-11 cells assessed as necrotic cells at 40 nM after 48 hrs by Annexin V-FITC/propidium iodide staining-based flow cytometric analysis (reference value: 0.17%); format: functional

Chain of Histone deacetylase 2 (Q92769 whole entry): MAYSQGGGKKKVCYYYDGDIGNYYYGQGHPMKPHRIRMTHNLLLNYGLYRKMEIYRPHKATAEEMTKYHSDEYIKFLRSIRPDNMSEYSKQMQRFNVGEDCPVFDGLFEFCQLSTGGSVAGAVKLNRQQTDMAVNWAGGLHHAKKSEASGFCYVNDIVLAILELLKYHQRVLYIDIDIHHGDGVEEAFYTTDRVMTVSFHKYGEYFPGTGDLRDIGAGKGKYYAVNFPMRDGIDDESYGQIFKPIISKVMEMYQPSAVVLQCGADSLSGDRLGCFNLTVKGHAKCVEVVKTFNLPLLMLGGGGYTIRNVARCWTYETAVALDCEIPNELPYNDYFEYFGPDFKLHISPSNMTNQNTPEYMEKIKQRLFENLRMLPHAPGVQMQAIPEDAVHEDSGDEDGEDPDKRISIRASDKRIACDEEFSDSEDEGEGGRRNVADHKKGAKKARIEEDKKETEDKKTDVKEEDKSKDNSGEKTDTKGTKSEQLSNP

C[C@@H]1CN(C(=O)Nc2ccc(-c3nc(N4CCOCC4)c4cnn(CCCCCCC(=O)NO)c4n3)cc2)CCO1
Activity (MM1.S [1]): 21.59% | inhibition in vivo at 10 mg/kg (MV4-11 [2]): 53.1% | viability at 0.02 µM (MM1.S [3]): 92.6% | pIC50 [4]: 8.92 | inhibition in vivo at 10 mg/kg (MM1.S [5]): 48.1% | pIC50 (Raji): 8.72 | Activity (MV4-11 [6]): 14.8% | Activity (MV4-11 [7]): 64.69% | Activity (MM1.S [8]): 2.08% | Activity [9]: Non-Toxic | Activity (MM1.S [10]): 57.95% | viability at 0.08 µM (MM1.S [11]): 49.7% | viability at 0.32 µM (MM1.S [12]): 3.68% | Activity [13]: Non-Toxic | Activity (MM1.S [14]): 1.05% | Activity (MV4-11 [15]): 34.7% | inhibition [16]: 28.3% | pIC50 (Histone deacetylase 2): 9.21 | Activity (MV4-11 [17]): 18.99% | Activity (MV4-11 [18]): 61.9% | Activity (MV4-11 [19]): 46.85% | Activity (MV4-11 [20]): 2.05%
